In article PMC8721254 (Journal of Advanced Research, 2021):

Tests used:
RBL-2H3 cells = experiment: β-hexosaminidase; format: cell-based, rat; conditions: DNP-HSA-induced degranulation of RBL-2H3
In short: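 Rat basophilic leukaemia RBL-2H3 cells were seeded at 72 × 10^3 cells/well and sensitized overnight with anti-DNP-HSA IgE, then moved to DMEM containing 1 mg/mL BSA. Test compound, vehicle (0.1% DMSO) or cromolyn was preincubated 5 min at 37 °C, and degranulation was triggered with DNP (10 ng/mL). After 1 h, supernatant β-hexosaminidase was read at 405 nm with p-nitrophenyl-N-acetyl-β-D-glucosaminide substrate. Values are relative to DNP-HSA as 100%, analysed by one-way ANOVA/Bonferroni.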

[1] = tested on: OVA-induced allergic lung inflammation; experiment: OVA-induced allergic lung inflammation and remodeling; format: in vivo, Balb/c mice; conditions: mice, oral, equimolar doses equivalent to 5.5 mg/kg prednisone (compound 7 9.1 mg/kg); for number of peribronchiolar eosinophils / number of peribronchiolar mast cells: vs allergic mice; for peribronchiolar collagen density / peribronchiolar smooth muscle (α-actin): vs vehicle-treated allergic mice
In short: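 Male Balb/c mice, 4–5 weeks old (n = 5/group), sensitized with subcutaneous OVA on alum on days 1 and 11 plus intranasal OVA on day 11. Intranasal OVA challenges followed on two consecutive days weekly for six weeks; controls got saline. Oral dosing in 0.5% carboxymethyl cellulose (1 mL/kg) was given 30 min before each challenge, then daily for 4 weeks until euthanasia. Formalin-fixed lungs were scored for α-actin (immunohistochemistry) and collagen (Masson's trichrome); one-way ANOVA with Tukey test.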

[2] = Enzymatic stability in human serum; format: in vitro ADME
In short: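 Sterile-filtered human serum was spiked with test compound from a 10 mM DMSO stock (1% DMSO), in triplicate, at 37 °C. Aliquots taken at intervals up to 24 h were deproteinized with an equal volume of CH3CN containing 0.1% TFA. Samples were vortexed, sonicated 3 min, centrifuged 5 min at 2500 g, filtered, and analysed by C18 RP-HPLC against calibration standards. Half-life is reported as mean ± SD, n = 3.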

[3] = Chemical stability in simulated gastric fluid; format: physicochemical; conditions: simulated gastric fluid (SGF) without pepsin, pH 1.2
In short: (§1)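 Test compound was taken from a 10 mM DMSO stock and diluted into PBS pH 7.4 or pepsin-free SGF pH 1.2 (0.5% DMSO final), in triplicate. Samples were incubated at 37 ± 0.5 °C for 24 h with sampling at intervals. Parent compound, glucocorticoid, H2S-donor moiety and succinate metabolite were quantified by C18 RP-HPLC (CH3CN/water 0.1% TFA gradient; UV 234/250/300 nm) against calibration standards. Results are % remaining, mean ± SD, n = 3.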

BSMCs [4] = experiment: Intracellular H2S release; format: cell-based; conditions: WSP-1-preloaded BSMCs, 40 min
In short: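 Bronchial smooth muscle cells were grown at 37 °C in 5% CO2 with 1% pen/strep and seeded at 30 × 10^3 cells/well. Cells were loaded with the H2S-sensitive dye WSP-1, then exposed to test compound, vehicle, or diallyl disulfide as reference donor. Fluorescence was recorded spectrofluorometrically for 40 min and expressed as fluorescence index, mean ± SEM.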

[5] = Chemical stability in saline phosphate buffer; format: physicochemical; conditions: phosphate buffered saline (PBS), pH 7.4
In short: as §1

BSMCs [6] = experiment: Membrane hyperpolarizing effects on BSMCs; format: cell-based; conditions: reference NS1619 10 µM

Row | Compound | inhibition of mast cell degranulation (β-hexosaminidase release) (RBL-2H3 cells; 100 and 300 µM) | number of peribronchiolar eosinophils [1] | number of peribronchiolar mast cells [1] | peribronchiolar collagen density [1] | peribronchiolar smooth muscle (α-actin) [1] | half-life at 100 µM [2] | remaining at 24 h, 50 µM [3] | Intracellular H2S release, fluorescence index (FI) (BSMCs [4]; 100 and 300 µM) | remaining at 24 h, 50 µM [5] | hyperpolarizing effect compared to NS1619 10 µM (BSMCs [6]; 100 µM) | hyperpolarizing effect compared to NS1619 10 µM (BSMCs [6]; 300 µM) | Intracellular H2S release, fluorescence index (FI) (BSMCs [4]; 100 µM, vs vehicle) | inhibition of mast cell degranulation (β-hexosaminidase release) (RBL-2H3 cells; 300 µM) | Intracellular H2S release, fluorescence index (FI) (BSMCs [4]; 300 µM)
1 | C[C@]12C=CC(=O)C=C1CC[C@@H]1[C@@H]2C(=O)C[C@@]2(C)[C@H]1CC[C@]2(O)C(=O)CO [Compound 2, prednisone, reference compound] | totally inactive | significantly reduced | significantly reduced | efficient in reducing | efficient in reducing |  |  |  |  |  |  |  |  | 
2 | C[C@@H]1C[C@H]2[C@@H]3CCC4=CC(=O)C=C[C@]4(C)[C@@]3(F)[C@@H](O)C[C@]2(C)[C@@]1(O)C(=O)COC(=O)CCC(=O)Oc1ccc(-c2cc(=S)ss2)cc1 [Compound 6, 2-((8S,9R,10S,11S,13S,14S,16R,17R)-9-fluoro-11,17-dihydroxy-10,13,16-trimethyl-3-oxo-6,7,8,9,10,11,12,13,14,15,16,17-dodecahydro-3H-cyclopenta[a]phenanthren-17-yl)-2-oxoethyl (4-(3-thioxo-3H-1,2-dithiol-5-yl)phenyl) succinate] |  |  |  |  |  | 10 ± 1 min | 99 ± 1% | did not cause any significant increase in fluorescence | 99 ± 2% |  |  |  |  | 
3 | C[C@]12C=CC(=O)C=C1CC[C@@H]1[C@@H]2C(=O)C[C@@]2(C)[C@H]1CC[C@]2(O)C(=O)COC(=O)CCC(=O)Oc1ccc(C(N)=S)cc1 [Compound 7, 4-carbamothioylphenyl (2-((8S,9S,10R,13S,14S,17R)-17-hydroxy-10,13-dimethyl-3,11-dioxo-6,7,8,9,10,11,12,13,14,15,16,17-dodecahydro-3H-cyclopenta[a]phenanthren-17-yl)-2-oxoethyl) succinate] | significant inhibitory effect on mast cell degranulation | significantly reduced | significantly reduced | significantly more efficient than the parent prednisone | significantly more efficient than the parent prednisone | 15 ± 2 min | 99 ± 1% | significant increase in the intracellular level of H2S | 97 ± 1% | about 240% | about 309% |  |  | 
4 | C[C@]12C=CC(=O)C=C1CC[C@@H]1[C@@H]2C(=O)C[C@@]2(C)[C@H]1CC[C@]2(O)C(=O)COC(=O)CCC(=O)Oc1ccc(-c2cc(=S)ss2)cc1 [Compound 8, 2-((8S,9S,10R,13S,14S,17R)-17-hydroxy-10,13-dimethyl-3,11-dioxo-6,7,8,9,10,11,12,13,14,15,16,17-dodecahydro-3H-cyclopenta[a]phenanthren-17-yl)-2-oxoethyl (4-(3-thioxo-3H-1,2-dithiol-5-yl)phenyl) succinate] |  |  |  |  |  | 9 ± 2 min | 99 ± 1% | did not cause any significant increase in fluorescence | 99 ± 2% |  |  |  |  | 
5 | C=CCSSCC=C [DADS, diallyl disulfide, reference compound] |  |  |  |  |  |  |  |  |  |  |  | significant FI increase |  | 
6 | NC(=S)c1ccc(O)cc1 [TBZ, 4-hydroxy-thiobenzamide, reference compound] |  |  |  |  |  |  |  |  |  | 38% | 43% | slight increase of FI | significant inhibition of RBL-2H3 degranulation | massive increase in FI
